Measurements: ChEMBL document CHEMBL1671650, “In vitro activity and preclinical profile of TMC435350, a potent hepatitis C virus protease inhibitor” (Antimicrob Agents Chemother, 2009)
Calls of active or inactive are those of the source.

Assays:
[1] = Ratio of AUC (0 to 31 hrs) in Sprague-Dawley rat kidney to AUC (0 to 31 hrs) in Sprague-Dawley rat plasma at 40 mg/kg, po administered as single dose; format: ADME, organism-based; design: dose 40 mg/kg, route oral
Procedure, shortened: (§1)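 Male specific-pathogen-free Sprague-Dawley rats (200–300 g), three per group, single gastric intubation at 2 ml/kg of a vitamin E TPGS–PEG 400 solution; food and water ad libitum. Plasma sampled 30 min to 31 h; tissues dissected from oral groups. LC-MS/MS (LLOQ 1 ng/ml plasma, 5 ng/g tissue); noncompartmental analysis; ratios from mean of three rats.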

Hepatitis C virus [2] = assay: Antiviral activity against Hepatitis C virus in presence of 1 mg/ml alpha-1 acid glycoprotein
[3] = Cytotoxicity against human HuH7 cells upto 42 uM after 3 to 4 days by resazurin proliferation assay; format: cell-based; conditions: huh-7
Procedure, shortened: (§2)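 Human cell lines in DMEM with 10% heat-inactivated FBS and 2 mM L-glutamine (replicon cells plus 0.75 mg/ml G418 in maintenance). Exposed to compound for 3 to 4 days; resazurin fluorescence read-out. CC50 from inhibition curves.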

[4] = AUC (0 to infinity) in Sprague-Dawley rat at 40 mg/kg, po; format: ADME, organism-based; design: dose 40 mg/kg, route oral; conditions: plasma, read-out: AUBC
Procedure, shortened: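 Male specific-pathogen-free Sprague-Dawley rats (200-300 g), three per group; single gastric intubation of vitamin E TPGS-polyethylene glycol 400 solution at 2 ml/kg. Plasma taken from orbital plexus at 0.5, 1, 2, 4, 8, 24 and 31 h; LC-MS/MS (LLOQ 1 ng/ml); noncompartmental analysis; rats fed and watered ad libitum.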

[5] = AUC (0 to infinity) in Sprague-Dawley rat at 4 mg/kg, iv; format: ADME, organism-based; design: time infinity, dose 4 mg/kg, route intravenous; conditions: plasma
Procedure, shortened: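 Male specific-pathogen-free Sprague-Dawley rats (200-300 g), n = 3; single slow tail-vein bolus of 20% 2-hydroxypropyl-β-cyclodextrin formulation (pH 8.0) at 2 ml/kg. Plasma sampled from orbital plexus at 7 min, 20 min, 1, 3, 8, 24 and 31 h; LC-MS/MS (LLOQ 1 ng/ml); noncompartmental analysis of individual plasma profiles.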

[6] = Ratio of AUC (0 to 31 hrs) in Sprague-Dawley rat liver to AUC (0 to 31 hrs) in Sprague-Dawley rat plasma at 40 mg/kg, po administered as single dose; format: ADME, organism-based; design: dose 40 mg/kg, route oral; conditions: read-out: Ratio AUC; procedure, shortened: as §1
Hepatitis C virus [7] = assay: Antiviral activity against HCV 1b infected in human HuH7 cells assessed as effect on cell viability upto 5 weeks; format: functional, organism-based; conditions: Hepacivirus hominis; genotype 1b; Huh-7
Hepatitis C virus [8] = assay: Antiviral activity against HCV 1a H77 infected in human HuH7 cells assessed as viral RNA level after 72 hrs by quantitative reverse transcriptase PCR; format: functional, organism-based, Hepacivirus hominis; conditions: genotype 1a H77, Huh-7, 72 h
Procedure, shortened: (§3)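 Replicon cells (Huh7-Luc at 3,000/well; con1b S2204I or 1a H77 P1496L/S2204I at 6,000/well) exposed to a dilution range for 72 h in 0.5% DMSO without G418. Lysates reverse transcribed 30 min at 42°C with an HCV 5′UTR primer and an RPL13A control. Inhibition from threshold-cycle difference versus mock; EC50 taken from the dose-response curve.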

[9] = Absolute bioavailability in Sprague-Dawley rat at 40 mg/kg, po; format: ADME, organism-based; conditions: in vivo
Procedure, shortened: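 Male SPF Sprague-Dawley rats (200–300 g, n = 3/group). Oral gavage at 40 mg/kg in vitamin E TPGS–PEG 400 solution (2 ml/kg); i.v. reference was a 4 mg/kg tail-vein slow bolus in 20% hydroxypropyl-β-cyclodextrin, pH 8.0. Plasma sampled up to 31 h and assayed by LC-MS/MS (LLOQ 1 ng/ml). Noncompartmental analysis; Fabs = dose-normalized mean AUC0-∞ p.o./i.v.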

[10] = Tmax in Sprague-Dawley rat large intestine; format: ADME, tissue-based
Procedure, shortened: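 Male Sprague-Dawley rats given a single oral dose of 40 mg/kg in TPGS–PEG400, three per time point. Tissues dissected at times up to 31 h and measured by LC-MS/MS (LLOQ 5 ng/g).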

[11] = Tmax in Sprague-Dawley rat plasma at 40 mg/kg, po upto 31 hrs; format: ADME, organism-based; design: dose 40 mg/kg, route oral
Procedure, shortened: (§4)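 Male SPF Sprague-Dawley rats (200–300 g), three per group. Oral gavage at 40 mg/kg (2 ml/kg) in TPGS–PEG400 solution. Plasma sampled 0.5–31 h, measured by LC-MS/MS (LLOQ 1 ng/ml). Noncompartmental analysis.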

[12] = system: Human immunodeficiency virus 1; assay: Antiviral activity against Human immunodeficiency virus 1 3b infected in human MT4 cells at 10 to 100 uM; format: functional, organism-based
Procedure, shortened: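 HIV-1 IIIB in MT-4 cells, enhanced green fluorescent protein-based read-out. Highest concentration tested 10 to 100 μM.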

Hepatitis C virus [13] = assay: Antiviral activity against Hepatitis C virus in presence of 1 mg/ml alpha-1 acid glycoprotein and 40 mg/ml human serum albumin
[14] = Half life (8 to 24 hrs) in Sprague-Dawley rat plasma at 40 mg/kg, po; format: ADME, organism-based; design: dose 40 mg/kg, route oral; procedure, shortened: as §4
Hepatitis C virus [15] = assay: microbe, parasite or virus in culture
Hepatitis C virus [16] = assay: microbe, parasite or virus in culture; remark: listed apart in the source
[17] = system: Bovine viral diarrhea virus 1; assay: Antiviral activity against Bovine viral diarrhea virus 1 NADL infected in […] cells inhibition of virus-induced cytopathic effect at 10 to 100 uM; format: functional, organism-based
Procedure, shortened: (§5)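 Cytopathic effect inhibition assay: BVDV-NADL in MDCK cells; WNV-NY99/1 in Vero cells. Highest concentration tested 10 to 100 μM.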

HepG2 = assay: Cytotoxicity against human HepG2 cells upto 42 uM after 3 to 4 days by resazurin proliferation assay; format: cell-based; procedure, shortened: as §2
[18] = Half life (8 to 24 hrs) in Sprague-Dawley rat plasma at 4 mg/kg, iv; format: ADME, organism-based; design: dose 4 mg/kg, route intravenous
Procedure, shortened: (§6)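 Male SPF Sprague-Dawley rats (200–300 g), n=3. Single slow i.v. tail-vein bolus at 4 mg/kg (2 ml/kg) in 20% hydroxypropyl-β-cyclodextrin, pH 8.0. Plasma sampled 7 min to 31 h, measured by LC-MS/MS (LLOQ 1 ng/ml). Noncompartmental analysis.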

Hepatitis C virus [19] = assay: Antiviral activity against Hepatitis C virus in presence of 40% human serum
Hepatitis C virus [20] = assay: Antiviral activity against Hepatitis C virus 1b infected in human HuH7 cells assessed as viral RNA level after 72 hrs by luciferase reporter gene assay; format: functional, organism-based, Hepacivirus hominis; conditions: genotype 1b, Huh-7, 72 h
Procedure, shortened: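 Huh7-Luc cells carrying a genotype 1b con1 subgenomic replicon (clone ET, firefly luciferase, adaptive mutations E1202G/T1280I/K1846T). 2,500 cells/well, serial dilutions, 0.5% DMSO final, no G418. Luciferase signal read after 72 h; EC50 taken from the dose-response curve relative to medium control.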

[21] = Total plasma clearance in Sprague-Dawley rat at 4 mg/kg, iv; format: ADME, organism-based; design: dose 4 mg/kg, route intravenous; procedure, shortened: as §6
Hepatitis C virus [22] = assay: Antiviral activity against Hepatitis C virus 1b isolate con1 infected in human HuH7 cells assessed as viral RNA level after 72 hrs by quantitative reverse transcriptase PCR; format: functional, organism-based, Hepacivirus hominis; conditions: Con1, Huh-7, 72 h; procedure, shortened: as §3
[23] = Cytotoxicity against human HEK293T cells upto 42 uM after 3 to 4 days by resazurin proliferation assay; format: cell-based; conditions: hek-293t; procedure, shortened: as §2
Hepatitis C virus [24] = assay: Antiviral activity against Hepatitis C virus in presence of 40 mg/ml human serum albumin
West Nile virus = assay: Antiviral activity against West Nile virus NY99/1 infected in green monkey Vero cells inhibition of virus-induced cytopathic effect at 10 to 100 uM; format: functional, organism-based; procedure, shortened: as §5
Hepatitis C virus [25] = assay: Inhibition of HCV 1b isolate con1 NS3/4A protease using RetS1 as a substrate by fluorescence resonance energy transfer cleavage assay

COc1ccc2c(O[C@@H]3C[C@H]4C(=O)N[C@]5(C(=O)NS(=O)(=O)C6CC6)C[C@H]5/C=C\CCCCN(C)C(=O)[C@@H]4C3)cc(-c3nc(C(C)C)cs3)nc2c1C [SIMEPREVIR]
Kp [1]: 0.5
EC50 (Hepatitis C virus [2]): 11.4 nM
Activity [3]: Non-toxic
AUC [4]: 7750 ng·h/mL
AUC(0-inf) [5]: 1750 ng·h/mL
Kp [6]: 39
Activity (Hepatitis C virus [7]): inactive
EC50 (Hepatitis C virus [8]): 28.4 nM
EC90 (Hepatitis C virus [8]): 120 nM
bioavailability [9]: 44%
Tmax [10]: 8 h
Tmax [11]: 2 h
Activity [12]: inactive
EC50 (Hepatitis C virus [13]): 14.6 nM
half-life [14]: 156 min
EC50 ratio (Hepatitis C virus [15]): 1.4
EC50 ratio (Hepatitis C virus [16]): 1.7
Activity [17]: inactive
Activity (HepG2): Non-toxic
half-life [18]: 240 min
EC50 (Hepatitis C virus [19]): 11.2 nM
EC50 (Hepatitis C virus [20]): 8.1 nM
EC90 (Hepatitis C virus [20]): 23.6 nM
clearance [21]: 38.3 mL/min/kg
EC50 (Hepatitis C virus [22]): 25.2 nM
EC90 (Hepatitis C virus [22]): 118 nM
Activity [23]: Non-toxic
EC50 (Hepatitis C virus [24]): 14.1 nM
Activity (West Nile virus): inactive
Ki (Hepatitis C virus [25]): 0.4 nM
